Measurements as given in PubChem BioAssay.
Active and inactive are the calls of the source.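 The calls were made as follows, unless noted: active = viability at or under a set limit in both replicates, limit being median viability minus 3 SD (cut at about 48% in these data, passing the limit was not always enough); inconclusive = at or under the limit in just one replicate; inactive = at or above the limit in both replicates.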

Assays:
[1] = HUVEC growth inhibition – cell-based, human, primary screen (AID 575;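 active = viability at or below 30% in both replicate assays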;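 also: 100% = median of untreated cell wells with 0.1% DMSO on each plate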); details: HUVEC proliferation, CellTiter-Glo luminescence, 72 h; at 10 µM; stronger effect = lower value
Outline: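 system = HUVEC primary cells | amount = 1250 cells/well | buffer or medium = supplemented EBM, 2% fetal bovine serum | dosing = single-point 10 µM, DMSO 0.1% final | times = 72 h compound incubation | detection = CTG luminescence | read-out = % viability relative to median vehicle-well signal on each plate | control set = vehicle and MePR control wells | format = collagen-coated 384-well format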

[2] = growth inhibitors of H69AR lung tumor, primary screen, human, duplicate replicates (AID 580); details: H69AR lung tumor cells viability, ATP luminescence, 72 h; at 10 µM; stronger effect = lower value;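 also: 100% = mean luminescence of untreated wells and 0% = no signal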
[3] = reversal of MRP1-mediated doxorubicin resistance, pilot screen, H69AR cells, doxorubicin co-treatment (AID 601;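 active = viability loss from added drug above about 55%, and viability with drug at most 40%, in both replicates, limit read from the data, passing the limit was not always enough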); details: CellTiter-Glo, 72 h, at 10 µM; for differential viability (reversal): stronger effect = higher value
[4] = 384-well plate pilot, post-Golgi transport modulator project, inhibition of yeast transport mutant growth (AID 636; in the data active = inhibition above about 31%); details: absorbance 615 nm, about 18 h, stronger effect = higher value
[5] = growth suppression of yeast trafficking mutant, preliminary HTS, modulators of trafficking downstream of Golgi apparatus project, 1536-format plate, OD 615 nm (AID 637; in the data active = inhibition above about 30%); details: yeast transport mutant growth, absorbance 615 nm, 18 h; stronger effect = higher value
[6] = H69AR cells + 2 uM doxorubicin, measured here: viability with 2 uM doxorubicin, stronger effect = lower value
[7] = H69AR cells, compound alone cytotoxicity

SMILES	viability [1]	viability [2]	differential viability (reversal) ([3]; H69AR cells + 2 uM doxorubicin)	viability [3, 6]	viability [3, 7]	inhibition [4]	inhibition [5]
COC(=O)c1ccccc1NC(=O)c1noc2c1CC(C(C)(C)C)CC2 (stereo not given)	112% (inactive)	107% (inactive)	14.2% (inactive)	92.9%	107%	-1.17% (inactive)	0.63% (inactive)
Cc1ccc2nc(CSc3nnc(-c4ccco4)n3-c3ccccc3)cc(=O)n2c1	109% (inactive)	87.2% (inactive)	-10.8% (inactive)	98%	87.2%	4.81% (inactive)	16.4% (inactive)
O=C(Nc1ccc(Cl)c(Cl)c1)Nc1cc(C(=O)N2CCOCC2)ccc1N1CCCCC1	105% (inactive)	95.9% (inactive)	4.12% (inactive)	91.8%	95.9%	-4.08% (inactive)	-2.22% (inactive)
COc1ccc(C)cc1NC(=O)CCN1CCCC1	105% (inactive)	97.5% (inactive)	9.77% (inactive)	87.7%	97.5%	-6.13% (inactive)	1.11% (inactive)
COC(=O)Cn1c2ccccc2c2nc(C)sc21	87.2% (inactive)	92.7% (inactive)	1.14% (inactive)	91.5%	92.7%	-0.8% (inactive)	-3.65% (inactive)
COc1ccc(CCNS(=O)(=O)c2ccc3c(c2)OCCO3)cc1	109% (inactive)	103% (inactive)	10.1% (inactive)	92.6%	103%	-0.53% (inactive)	-3.17% (inactive)
COc1ccc(NC(=O)c2ccco2)cc1NC(=O)c1cccs1	92.2% (inactive)	88.5% (inactive)	-3.49% (inactive)	92%	88.5%	0.13% (inactive)	13.8% (inactive)
CN1CCN(S(=O)(=O)c2ccc(NC(=O)c3ccc(F)cc3)cc2)CC1	94.2% (inactive)	96.8% (inactive)	7.89% (inactive)	88.9%	96.8%	-4% (inactive)	-5.08% (inactive)
CCOC(=O)c1sc(NC(=O)CSc2nc3c(cc2C#N)CCC3)c(C#N)c1C	74.7% (inactive)	91.1% (inactive)	-8.41% (inactive)	99.5%	91.1%	-5% (inactive)	-0.32% (inactive)
O=C(Nc1ccc2c(c1)C(=O)N(C1CCCCC1)C2=O)C1CCCO1 (stereo not given)	90.8% (inactive)	90.9% (inactive)	-1.69% (inactive)	92.6%	90.9%	-3.33% (inactive)	-0.63% (inactive)
Cc1nn(-c2ccccc2)c(Cl)c1C1C(C#N)=C(N)OC2=C1C(=O)CC(C)(C)C2 (stereo not given)	49.1% (inactive)	12.2% (active)	-72.2% (inactive)	84.4%	12.2%	-4.68% (inactive)	-4.29% (inactive)
Cc1ccc(NCc2nnc(SCC(=O)NCc3ccco3)n2CC2CCCO2)cc1Cl (stereo not given)	85.6% (inactive)	88.5% (inactive)	-7.28% (inactive)	95.8%	88.5%	5% (inactive)	-3.17% (inactive)
COCCNC(=O)c1ccc(Cl)c(Cl)c1	108% (inactive)	102% (inactive)	17% (inactive)	85%	102%	-3.16% (inactive)	-0.16% (inactive)
O=C(Nc1cc(C(F)(F)F)ccc1Cl)C1CCN(c2nnc(-n3cccc3)s2)CC1	80.2% (inactive)	70.9% (inactive)	7.64% (inactive)	63.3%	70.9%	-6% (inactive)	2.22% (inactive)
c1ccc(-c2nc3nonc3c3nc4ccccc4n23)cc1	93.8% (inactive)	88.8% (inactive)	-1.96% (inactive)	90.8%	88.8%	-6.27% (inactive)	1.9% (inactive)
CCOCCCNC(=O)c1ccc2c(c1)ncn2C1CCCC1	91% (inactive)	95.8% (inactive)	7.26% (inactive)	88.5%	95.8%	2.24% (inactive)	-3.81% (inactive)
Cc1ccc(CC23CN4CCN(CC(C4)C2O)C3)c(C)c1 (stereo not given)	109% (inactive)	94.6% (inactive)	8.52% (inactive)	86.1%	94.6%	-2.37% (inactive)	3.02% (inactive)
COc1ccc(CCNS(=O)(=O)c2ccc(C(=O)NCc3ccco3)cc2)cc1OC	83.4% (inactive)	80.9% (inactive)	-4.64% (inactive)	85.6%	80.9%	1.3% (inactive)	10.9% (inactive)
CCC1(CC)C(=O)C(C)(C)C(=O)OC1c1cccs1 (stereo not given)	120% (inactive)	90.7% (inactive)	5.04% (inactive)	85.7%	90.7%	-2.89% (inactive)	2.86% (inactive)
CN(C)S(=O)(=O)N1CCN(S(=O)(=O)c2ccc(F)cc2)CC1	90.7% (inactive)	101% (inactive)	4.42% (inactive)	96.1%	101%	2.8% (inactive)	-2.22% (inactive)

SMILES	viability [1]	viability [2]	differential viability (reversal) ([3]; H69AR cells + 2 uM doxorubicin)	viability [3, 6]	viability [3, 7]	inhibition [4]	inhibition [5]
COC(=O)c1ccc2c(c1)C(=O)N(C1CCCCC1)C2=O	105% (inactive)	104% (inactive)	7.39% (inactive)	96.7%	104%	-2.93% (inactive)	1.11% (inactive)
O=C1CCCc2c1nn(-c1ccccc1)[n+]2[O-]	110% (inactive)	98.1% (inactive)	1.57% (inactive)	96.5%	98.1%	-5.33% (inactive)	-5.4% (inactive)
COc1cccc(-n2c(SCC(=O)OC(C)C)nnc2-c2cccnc2)c1	88.3% (inactive)	97.4% (inactive)	4.17% (inactive)	93.2%	97.4%	-1.32% (inactive)	-3.02% (inactive)
COc1ccc(CCNC(=O)c2nc3ncccn3n2)cc1OC	113% (inactive)	102% (inactive)	7.66% (inactive)	94.5%	102%	-4.08% (inactive)	7.78% (inactive)
COc1ccc(-n2c(N)c(C(=O)NCc3ccco3)c3nc4ccccc4nc32)c(OC)c1	61.8% (inactive)	11% (active)	-1.38% (inactive)	12.4%	11%	-0.8% (inactive)	-0.16% (inactive)
O=C(c1ccco1)N1CCN(C(=O)c2ccc(Cn3cc(Br)cn3)o2)CC1	91% (inactive)	79.7% (inactive)	-12.7% (inactive)	92.4%	79.7%	-2.11% (inactive)	2.86% (inactive)
CC(=O)c1ccc(NC(=O)CSc2nnc(-c3ccoc3C)n2Cc2ccccc2)cc1	80.3% (inactive)	93.5% (inactive)	3.91% (inactive)	89.6%	93.5%	-2.27% (inactive)	-8.57% (inactive)
COc1ccc(N2C(=O)CC(N3CCN(S(=O)(=O)c4c(F)cccc4F)CC3)C2=O)cc1OC (stereo not given)	107% (inactive)	103% (inactive)	8.42% (inactive)	94.3%	103%	-2.34% (inactive)	-6.35% (inactive)
Cc1ccc(NC(=O)C2CCCNC2=O)nc1 (stereo not given)	106% (inactive)	97.8% (inactive)	3.79% (inactive)	94%	97.8%	-0.13% (inactive)	-2.7% (inactive)
S=c1[nH]ncn1-c1ccccn1	81.6% (inactive)	93.9% (inactive)	-4.69% (inactive)	98.6%	93.9%	-5.33% (inactive)	-0.63% (inactive)
CCN(CC(=O)O)S(=O)(=O)c1cc(Cl)ccc1Cl	96.5% (inactive)	90.9% (inactive)	-1.08% (inactive)	92%	90.9%	-7.2% (inactive)	-1.75% (inactive)
O=C(NCCN1CCCCCC1)c1ccc(N2CCCC2=O)cc1	91% (inactive)	95.9% (inactive)	3.38% (inactive)	92.5%	95.9%	-7.2% (inactive)	12.5% (inactive)
O=c1oc2ccccc2c(O)c1CN1CCCCC1	96.3% (inactive)	99.9% (inactive)	16.1% (inactive)	83.8%	99.9%	-6% (inactive)	2.22% (inactive)
Cc1ccc(OCc2nnc(SCC(=O)Nc3ccc4c(c3)OCO4)n2C)cc1	91.2% (inactive)	76.9% (inactive)	-22.4% (inactive)	99.3%	76.9%	-7.07% (inactive)	6.98% (inactive)
COc1ccccc1-c1ccc(Nc2cccc(C(C)=O)c2)nn1	55.8% (inactive)	71.6% (inactive)	15.8% (inactive)	55.8%	71.6%	-0.52% (inactive)	-4.92% (inactive)
CCN1C(=O)/C(=C/N2CCc3ccccc32)SC1=S	98.3% (inactive)	58.5% (inactive)	-3.35% (inactive)	61.9%	58.5%	-2.63% (inactive)	0.95% (inactive)
CC(=O)N1CCN(S(=O)(=O)c2ccc(S(=O)(=O)NC3CC3)cc2)CC1	112% (inactive)	92.3% (inactive)	5.03% (inactive)	87.3%	92.3%	-6.8% (inactive)	2.86% (inactive)
c1ccc2[nH]c(CSc3nnc(-c4ccncc4)o3)nc2c1	104% (inactive)	90.9% (inactive)	-5.82% (inactive)	96.7%	90.9%	-2.24% (inactive)	2.06% (inactive)
CCc1nccn1S(=O)(=O)c1ccc2ccc(C)cc2c1	105% (inactive)	91.3% (inactive)	-2.18% (inactive)	93.5%	91.3%	2.24% (inactive)	-3.49% (inactive)
Cc1ccc(NC(=O)c2ccco2)cc1NC(=O)CSc1nnc(-c2cccs2)n1C	112% (inactive)	99.8% (inactive)	23.4% (inactive)	76.4%	99.8%	-6.13% (inactive)	2.38% (inactive)
